The values that follow come from ChEMBL document CHEMBL4118256, “Second Generation of Mannich Base-Type Derivatives with in Vivo Activity against Trypanosoma cruzi” (J Med Chem, 2018).

Calls of active or inactive are those of the source. The rule behind the calls is not given here. Where only a bound is given, the exact number is not on record here.

For series [1], the system named is Trypanosoma cruzi. Kind of series: Antitrypanosomal activity against Trypanosoma cruzi MHOM/Pe/2011/Arequipa DTU 5 epimastigotes assessed as effect on parasite glycolytic pathway by measuring L-alanine excretion at IC25 after 72 hrs by 1H NMR method. It is filed as functional, organism-based. An outline of the steps:
(§1)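 Arequipa epimastigotes exposed at IC25 for 72 h alongside an untreated control. Excreted catabolites were analysed by 1H NMR, and each peak is reported as % variation versus the control. Three separate determinations.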

The subject of series [2] is Trypanosoma cruzi. As to the kind of experiment: Antitrypanosomal activity against Trypanosoma cruzi MHOM/Pe/2011/Arequipa DTU 5 trypamastigotes infected in Balb/c mouse assessed as reduction in Ig-G level in serum at 100 mg/kg, po pretreated once daily for 5 consecutive days starting from day 10 post infection followed by cyclophosphamide-induced immunosuppression on day 100 post infection every 4 days for a maximum of 3 doses measured on day 127 post infection by ELISA. The format is functional, organism-based. (In an ELISA, binding on a coated surface is turned into a signal by an enzyme label.)

Series [3] concerns Mus musculus. Kind of series: Cardiotoxicity in Balb/c mouse infected with Trypanosoma cruzi MHOM/Pe/2011/Arequipa DTU 5 trypamastigotes assessed as change in serum LDH level at 100 mg/kg, po once daily for 5 consecutive days starting from day 10 post infection measured on day 127 post infection by biochemical analysis relative to control. Particulars: in vivo. The format is toxicity, organism-based.

The subject of series [4] is Mus musculus. Kind of series: Nephrotoxicity in Balb/c mouse infected with Trypanosoma cruzi MHOM/Pe/2011/Arequipa DTU 5 trypamastigotes assessed as decrease in uric acid level in serum at […], po once daily for 5 consecutive days starting from day 10 post infection measured on day 16 post infection by biochemical analysis relative to control. Particulars: in vivo. The format is toxicity, organism-based. The arrangement: scale not given: the % may be the effect or the level left.

Series [5] deals with Mus musculus. Kind of series: Nephrotoxicity in Balb/c mouse infected with Trypanosoma cruzi MHOM/Pe/2011/Arequipa DTU 5 trypamastigotes assessed as decrease in urea level in serum at […], po once daily for 5 consecutive days starting from day 75 post infection measured on day 81 post infection by biochemical analysis relative to control. The arrangement: scale not given: the % may be the effect or the level left. The format is toxicity, organism-based. As to conditions: in vivo.

Series [6] has as its system Mus musculus. As to the kind of experiment: Nephrotoxicity in Balb/c mouse infected with Trypanosoma cruzi MHOM/Pe/2011/Arequipa DTU 5 trypamastigotes assessed as decrease in uric acid level in serum at […], po once daily for 5 consecutive days starting from day 75 post infection measured on day 81 post infection by biochemical analysis relative to control. As to conditions: in vivo. Also noted: scale not given: the % may be the effect or the level left. It is filed as toxicity, organism-based.

Series [7] has as its system Mus musculus. As to the kind of experiment: Hepatotoxicity in Balb/c mouse infected with Trypanosoma cruzi MHOM/Pe/2011/Arequipa DTU 5 trypamastigotes assessed as decrease in ratio of serum ALT to GPT level at […], po once daily for 5 consecutive days starting from day 75 post infection measured on day 81 post infection by biochemical analysis relative to control. The format is toxicity, organism-based. The arrangement: scale not given: the % may be the effect or the level left. As to conditions: in vivo.

For series [8], the system named is Mus musculus. As to the kind of experiment: Nephrotoxicity in Balb/c mouse infected with Trypanosoma cruzi MHOM/Pe/2011/Arequipa DTU 5 trypamastigotes assessed as change in uric acid level in serum at […], po once daily for 5 consecutive days starting from day 75 post infection measured on day 127 post infection by biochemical analysis relative to control. The format is toxicity, organism-based. Particulars: in vivo.

The test system of series [9] is Mus musculus. As to the kind of experiment: Nephrotoxicity in Balb/c mouse infected with Trypanosoma cruzi MHOM/Pe/2011/Arequipa DTU 5 trypamastigotes assessed as change in urea level in serum at […], po once daily for 5 consecutive days starting from day 10 post infection measured on day 127 post infection by biochemical analysis relative to control. The format is toxicity, organism-based. As to conditions: in vivo.

The subject of series [10] is Mus musculus. As to the kind of experiment: Hepatotoxicity in Balb/c mouse infected with Trypanosoma cruzi MHOM/Pe/2011/Arequipa DTU 5 trypamastigotes assessed as decrease in total bilirubin level at […], po once daily for 5 consecutive days starting from day 10 post infection measured on day 16 post infection by biochemical analysis relative to control. The format is toxicity, organism-based. Also noted: scale not given: the % may be the effect or the level left. Particulars: in vivo.

Series [11] concerns Mus musculus. As to the kind of experiment: Hepatotoxicity in Balb/c mouse infected with Trypanosoma cruzi MHOM/Pe/2011/Arequipa DTU 5 trypamastigotes assessed as decrease in alkaline phosphatase level at […], po once daily for 5 consecutive days starting from day 10 post infection measured on day 16 post infection by biochemical analysis relative to control. It is filed as toxicity, organism-based. Also noted: scale not given: the % may be the effect or the level left. As to conditions: in vivo.

Series [12] deals with Mus musculus. Kind of series: Hepatotoxicity in Balb/c mouse infected with Trypanosoma cruzi MHOM/Pe/2011/Arequipa DTU 5 trypamastigotes assessed as decrease in ratio of serum AST to GOT level at […], po once daily for 5 consecutive days starting from day 75 post infection measured on day 127 post infection by biochemical analysis relative to control. It is filed as toxicity, organism-based. The arrangement: scale not given: the % may be the effect or the level left. Particulars: in vivo.

In series [13] the test system is Mus musculus. Kind of series: Nephrotoxicity in Balb/c mouse infected with Trypanosoma cruzi MHOM/Pe/2011/Arequipa DTU 5 trypamastigotes assessed as decrease in urea level in serum at […], po once daily for 5 consecutive days starting from day 10 post infection measured on day 16 post infection by biochemical analysis relative to control. It is filed as toxicity, organism-based. Particulars: in vivo. The arrangement: scale not given: the % may be the effect or the level left.

The test system of series [14] is Mus musculus. Kind of series: Hepatotoxicity in Balb/c mouse infected with Trypanosoma cruzi MHOM/Pe/2011/Arequipa DTU 5 trypamastigotes assessed as decrease in total bilirubin level at […], po once daily for 5 consecutive days starting from day 75 post infection measured on day 81 post infection by biochemical analysis relative to control. The format is toxicity, organism-based. Also noted: scale not given: the % may be the effect or the level left. As to conditions: in vivo.

Series [15] deals with Mus musculus. Kind of series: Hepatotoxicity in Balb/c mouse infected with Trypanosoma cruzi MHOM/Pe/2011/Arequipa DTU 5 trypamastigotes assessed as decrease in ratio of serum AST to GOT level at […], po once daily for 5 consecutive days starting from day 10 post infection measured on day 127 post infection by biochemical analysis relative to control. The arrangement: scale not given: the % may be the effect or the level left. Particulars: in vivo. The format is toxicity, organism-based.

Series [16] concerns Mus musculus. As to the kind of experiment: Hepatotoxicity in Balb/c mouse infected with Trypanosoma cruzi MHOM/Pe/2011/Arequipa DTU 5 trypamastigotes assessed as decrease in ratio of serum ALT to GPT level at […], po once daily for 5 consecutive days starting from day 75 post infection measured on day 127 post infection by biochemical analysis relative to control. It is filed as toxicity, organism-based. The arrangement: scale not given: the % may be the effect or the level left. As to conditions: in vivo.

The test system of series [17] is Trypanosoma cruzi. As to the kind of experiment: Antitrypanosomal activity against Trypanosoma cruzi MHOM/Pe/2011/Arequipa DTU 5 epimastigotes assessed as effect on parasite glycolytic pathway by measuring increase in succinate excretion at IC25 after 72 hrs by 1H NMR method relative to control. The format is functional. In outline: as §1
Series [18] concerns Trypanosoma cruzi. Kind of series: Antitrypanosomal activity against Trypanosoma cruzi MHOM/Pe/2011/Arequipa DTU 5 epimastigotes assessed as effect on parasite glycolytic pathway by measuring acetate excretion at IC25 after 72 hrs by 1H NMR method. It is filed as functional, organism-based. An outline of the steps:
as §1

In series [19] the test system is Mus musculus. As to the kind of experiment: Hepatotoxicity in Balb/c mouse infected with Trypanosoma cruzi MHOM/Pe/2011/Arequipa DTU 5 trypamastigotes assessed as decrease in ratio of serum AST to GOT level at […], po once daily for 5 consecutive days starting from day 10 post infection measured on day 16 post infection by biochemical analysis relative to control. It is filed as toxicity, organism-based. The arrangement: scale not given: the % may be the effect or the level left. Particulars: in vivo.

The test system of series [20] is Trypanosoma cruzi. As to the kind of experiment: Antitrypanosomal activity against Trypanosoma cruzi MHOM/Pe/2011/Arequipa DTU 5 trypamastigotes infected in Balb/c mouse assessed as reduction in parasitaemia reactivation at 100 mg/kg, po pretreated once daily for 5 consecutive days starting from day 75 post infection followed by cyclophosphamide-induced immunosuppression on day 100 post infection every 4 days for a maximum of 3 doses measured up to 1 week post immunosuppression by Neubauer chamber method. The format is functional, organism-based.

For series [21], the system named is Mus musculus. Kind of series: Cardiotoxicity in Balb/c mouse infected with Trypanosoma cruzi MHOM/Pe/2011/Arequipa DTU 5 trypamastigotes assessed as change in ratio of creatine kinase in muscle to brain at 100 mg/kg, po once daily for 5 consecutive days starting from day 10 post infection measured on day 16 post infection by biochemical analysis relative to control. The format is toxicity, organism-based. As to conditions: in vivo.

On to `COc1ccc(C(=O)CCN2CCN(c3ccc(Cl)cc3)CC2)cc1`, for which the result in the series with Trypanosoma cruzi [1] and with Trypanosoma cruzi [18] was inactive. The outcome in the series on Trypanosoma cruzi [2] was Active. Moreover, the Activity in the series on Mus musculus [3] was less than 10%; in the series on Mus musculus [4] it was “<= 30%”; in the series on Mus musculus [5], “<= 30%”; in the series with Mus musculus [6] it was “<= 30%”; with Mus musculus [7], “<= 30%”; in the series with Mus musculus [8] it was less than 10%. The Activity in the series with Mus musculus [9] was less than 10%; in the series with Mus musculus [10] it was “<= 10%”; in the series on Mus musculus [11], “<= 10%”; in the series with Mus musculus [12] it was “<= 20%”; in the series on Mus musculus [13], “<= 30%”; with Mus musculus [14], “<= 20%”. Also, the Activity result in the series with Mus musculus [15] is reported as “<= 10%”; in the series on Mus musculus [16] it was “<= 10%”; in the series on Trypanosoma cruzi [17], 200%; in the series with Mus musculus [19] it was “<= 20%”.
Consider `COc1ccc(C(=O)CCN2CCN(c3ccc([N+](=O)[O-])cc3)CC2)cc1`, for which the result with Trypanosoma cruzi [1], with Trypanosoma cruzi [2] and in the series on Trypanosoma cruzi [18] was inactive. The Activity in the series on Mus musculus [3] is on record as less than 10%; in the series on Mus musculus [4] it was “<= 20%”; in the series on Mus musculus [5], “<= 10%”; in the series on Mus musculus [6], “<= 30%”; in the series with Mus musculus [21] it was less than 10%; in the series with Mus musculus [9] it was less than 10%. Also, the values for the Activity result in the series on Mus musculus [13] and in the series on Trypanosoma cruzi [17] were “<= 20%” and greater than 20%, respectively. The outcome in the series on Trypanosoma cruzi [20] was Active.
For `COc1ccc(C(=O)CCN2CCN(c3ccc(F)cc3)CC2)cc1`, in the series on Trypanosoma cruzi [2], the result was inactive. For the same compound, the Activity is recorded as less than 10% with Mus musculus [3]; “<= 30%” in the series on Mus musculus [7]; less than 10% with Mus musculus [8]; less than 10% with Mus musculus [21]; “<= 10%” in the series with Mus musculus [10]; “<= 20%” in the series with Mus musculus [11]. Further, the Activity result in the series with Mus musculus [12] is listed as “<= 20%”; in the series with Mus musculus [14], “<= 10%”; with Mus musculus [15] it was “<= 10%”; in the series with Mus musculus [16] it was “<= 10%”; with Mus musculus [19] it was “<= 30%”. Besides, the result in the series with Trypanosoma cruzi [20] was Active.
